This excerpt belongs to a sample that is enriched for hits.
Insulin prom act – TRM-6 insulin promoter activation; TRM-6 cells, insulin promoter eGFP reporter, imaging; plate-scaled: unstimulated 0, stimulated control 100; activation, % at 2 µM; 130,000 compounds, 0.81% hits;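 active = activation at 2 µM above a set limit, confirmed on inspection of the cell images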;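 note: share of cells whose green reporter signal exceeds an intensity cutoff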
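Test system: human fetal islet-derived TRM-6 cells with tamoxifen-inducible insulin promoter–eGFP reporter. Compound dosing: 2 µM final, single concentration. Incubation: tamoxifen pre-incubation 15 h overnight, then compound exposure 48 h at 37 °C. Signal: fixed-cell fluorescence microscopy, eGFP plus Hoechst.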
Of the large screens only hits and unclear results are named; the others gave an inactive call.

COc1cc(OC)c(NC(=O)CCc2nc(-c3ccc(C)cc3)no2)cc1Cl	none
COCCNC(=O)c1cc(-c2ccc(Cl)c(Cl)c2)on1	none
COc1nc(N)c(S(=O)(=O)c2ccc(C)cc2)cc1C#N	Insulin prom act 197
CCCCCNC(=O)N[C@H](C(=O)O)C(C)C	none
CCC(=O)N1CCc2cc(S(=O)(=O)NC(Cc3ccccc3)C(=O)NC3CCCCC3)ccc21 (configuration not stated)	Insulin prom act 316.7
CC(C)n1nnnc1SCC(=O)NCCc1ccccc1	Insulin prom act 75
C=CCn1c(Cc2ccc(OC)cc2)nnc1SCC(N)=O	none
CCOC(=O)CN1C(c2ccc(O)cc2)Nc2ccc(Br)cc2C1c1ccccc1 (configuration not stated)	none
N#Cc1c(NC(=O)c2cccnc2)sc2c1CCC2	none
COCCCNC(=S)N1CCN(C(=O)C(=O)Nc2ccc(C(=O)OC)cc2)CC1	none
Cc1ccc(S(=O)(=O)Nc2cc(Cl)c(O)cc2C)cc1	none
COC(c1ccccc1)c1nnc(CCC(=O)NC2C3CC4CC(C3)CC2C4)o1 (configuration not stated)	none
O=C(O)C1C2C=CC(O2)C1C(=O)NCc1ccccc1Br (configuration not stated)	none
O=C(Cn1c(=O)n(-c2ccc(F)cc2)c(=O)c2sccc21)c1ccccc1	none
CC(C)N(Cc1nc(-c2ccc(Cl)cc2)no1)C(=O)C12CC3CC(CC(C3)C1)C2	none
Cc1nc(NC(=O)COc2ccccc2)sc1C(=O)Nc1ccccc1	none
Cc1c(OCc2ccccc2)c(=O)ccn1Cc1ccc(F)cc1	none
COC(=O)c1sccc1-c1ccc(C(=O)Nc2cccc(Cl)c2)o1	Insulin prom act 80
O=C(NC1CCCCC1)C(c1cccs1)N(C(=O)c1ccccn1)c1ccccc1 (configuration not stated)	none
CCNC(=O)c1c(C)nc2ccccn12	none
COc1ccc(N2CCN(CCNC(=O)C3CCN(S(=O)(=O)c4cccs4)CC3)CC2)cc1	none
N#Cc1cccc(NC(=O)CSc2ccccc2)c1	none
CCCCNC(=O)[C@H](Cc1c[nH]c2ccccc12)NC(=O)c1ccccc1Cl	none
CCOc1cc(CNCCCN2CCOCC2)ccc1OCC(=O)NC(C)(C)C	none
COc1ccc(NS(=O)(=O)c2ccc3oc4ccccc4c3c2)cn1	none
CN(CCOc1ccccc1)CC(=O)Nc1cc([N+](=O)[O-])ccc1Cl	none
COc1ccc(C)cc1NC(=O)C1CC(=O)N(CCc2ccccc2)C1 (configuration not stated)	none
Cc1noc(NS(=O)(=O)c2ccc(NC(=O)Nc3ccc(Cl)c(Cl)c3)cc2)c1C	none
C[C@@H](C(=O)NCC1CC1)[C@@H]1C[C@@]1(C)[C@@H](NC(=O)OCc1ccccc1)c1ccccc1	none
COc1ccc(S(=O)(=O)NCCc2csc(C)n2)cc1C	none
CC(=O)c1c(C(C)=O)c(C)n(C2CCCCC2)c1C	none
CC(C)c1ccccc1NS(=O)(=O)N(C)C	Insulin prom act 380.0
CCCCn1c(CN(C)Cc2ccccc2)nc2c1c(=O)n(C)c(=O)n2C	none
CCc1c(C)sc(NC(=O)C2CCCO2)c1C#N (configuration not stated)	none
O=C(c1ccc(-c2ccccc2)cc1)N1CCCC1	none
C(#Cc1ccccc1)C[N+]1(CC#Cc2ccccc2)CCCC1	none
COc1ccc(N2C(=O)c3ccc(C(=O)OC(C)C)cc3C2=O)cc1	none
Cc1ccc(S(=O)(=O)Nc2c(C)n(C)n(-c3ccccc3)c2=O)cc1C(=O)NCc1ccccn1	Insulin prom act 143
CSc1nsc(SC)c1C(=O)Nc1ccc(C)cc1	none
O=C(COc1ccc(Cl)cc1)N(Cc1ccccc1)c1nc(-c2ccccc2)cs1	none
COCCCN(C(=O)Nc1cccc(Cl)c1)C(C)c1ccccn1 (configuration not stated)	Insulin prom act 641.7
CC(C)[C@H](NC(=O)c1ccccc1)C(=O)OCC(=O)N1CCc2ccccc2C1	none
CC(=O)c1cc(-c2ccccc2)n(CCC(=O)NC(C)(C)C)c1C	none
CC[n+]1c(/C=C(\C)Nc2ccccc2)sc2ccccc21	none
CC(C)CC1(C)NC(=O)NC1=O (configuration not stated)	none
O=C(Cc1cccs1)Nc1ccc(S(=O)(=O)N2CCCCC2)cc1	none
C[n+]1cn(/N=C/c2ccccc2)c2ccccc21	none
CCc1nnc(NC(=O)CSc2ccc(-c3ccco3)nn2)s1	none
CCOc1ccc(-c2cnc(N)n2C)cc1	none
Cc1ccc(C(=O)N/C(=C\c2cccs2)C(=O)NC2CCCCC2)cc1	Insulin prom act 400
CCOC(=O)C1CCN(C(=O)N(CC)CC)CC1	Insulin prom act 253.5
COc1cc(C(=O)Nc2ccccn2)cc(OC)c1OC	none
COc1ccc(CCn2c(-n3nc(C)cc3C)nc3c2c(=O)[nH]c(=O)n3C)cc1	none
CN(C)C=Nc1c(Br)cc(Br)c2nonc12	Insulin prom act 203.0
O=C(C1CCCO1)N1CCN(C(=S)Nc2ccc(F)cc2)CC1 (configuration not stated)	none
CCCCOC(=O)Nc1ccc(C(=O)OCCC)cc1	none
CC1=CC(C)(C)N(C(=O)Nc2ccccc2)c2ccccc21	none
CCn1ccc(C(=O)Oc2ccc(C(C)C)cc2)n1	none
COc1ccc(S(=O)(=O)Nc2ccc(N(C)C(C)=O)cc2)cc1	Insulin prom act 103
OC1(c2cccc(C(F)(F)F)c2)CCNCC1	none
O=C(COC(=O)c1cccnc1Cl)c1ccccc1	none
COc1cccc(/C=N/NC(=O)C(=O)N/N=C/c2cccc(OC)c2OC)c1OC	none
O=C(CSCCNS(=O)(=O)c1ccccc1)Nc1ccccc1	none
CC(C)CNC(=O)NC(=O)COC(=O)c1cc(F)cc(F)c1	Insulin prom act 333
CCOC(=O)CCC(=O)N1CCOCCOCCOCC1	none
CCN(CC(=O)N1CCc2ccccc2C1)S(=O)(=O)c1ccc2ccccc2c1	none
COc1ccc(CN2CC(C(=O)NCCC3=CCCCC3)CC2=O)cc1 (configuration not stated)	none
Cc1c(O)cc2n(c1=O)-c1ccccc1C2(C)C	none
COc1ccc(C2C3=C(CC(C)(C)CC3=O)Oc3ncn(Cc4ccco4)c(=N)c32)cc1 (configuration not stated)	none
CCC(C)(C(=O)NC1CCCC1)N(Cc1cccs1)C(=O)Cc1cccs1 (configuration not stated)	Insulin prom act 83
COc1cccc(OC)c1C(=O)OCC(=O)NCC(C)C	none
Cc1nc(-c2ccccc2)sc1C(=O)CSc1ccc(F)cc1	none
COc1ccc(NC(=O)C2=C(C)Nc3ncnn3C2c2ccccc2C(F)(F)F)c(OC)c1 (configuration not stated)	Insulin prom act 403
CS(=O)(=O)c1ccc(C(=O)N2CCN(Cc3ccccc3)CC2)cc1	none
CCc1ccc(C(C(=O)NCCOC)N(C(=O)Cn2nnc3ccccc32)c2cccnc2)cc1 (configuration not stated)	Insulin prom act 450.0
CC(=O)Nc1ccc(NC(=O)CSc2nc(C)nc3sc(C)c(C)c23)cc1	none
Cc1c(/C=N/NC(=O)c2cc(=O)[nH]c(=O)[nH]2)c2ccccn2c1C(=O)c1ccccc1	none
O=C(c1cccnc1)N1CCN(S(=O)(=O)c2ccc(S(=O)(=O)N3CCCC3)cc2)CC1	none
Cc1nn(-c2ccccc2)c2c1C1(C(=O)N(C)c3ccccc31)C(C#N)=C(N)O2 (configuration not stated)	none
O=C(NCc1ccccc1)N1CCN(c2ccc(F)cc2)CC1	none
COc1cc(S(=O)(=O)N2CCOCC2)cc(C(=O)c2nccn2C)c1OC	none
CCC(=O)N1CCN=C1SCc1ccc(Cl)cc1	Insulin prom act 493

High-throughput results: PubChem BioAssay, Columbia University Molecular Screening Center
